The values below come from ChEMBL document CHEMBL1144664, “Design, synthesis, and SAR of new pyrrole-oxindole progesterone receptor modulators leading to 5-(7-fluoro-3,3-dimethyl-2-oxo-2,3-dihydro-1H-indol-5-yl)-1-methyl-1H-pyrrole-2-carbonitrile (WAY-255348)” (J Med Chem, 2008).

The target in data set [1] is T1, Progesterone receptor (Homo sapiens, UniProt P06401).
T1 sequence (P06401 whole entry): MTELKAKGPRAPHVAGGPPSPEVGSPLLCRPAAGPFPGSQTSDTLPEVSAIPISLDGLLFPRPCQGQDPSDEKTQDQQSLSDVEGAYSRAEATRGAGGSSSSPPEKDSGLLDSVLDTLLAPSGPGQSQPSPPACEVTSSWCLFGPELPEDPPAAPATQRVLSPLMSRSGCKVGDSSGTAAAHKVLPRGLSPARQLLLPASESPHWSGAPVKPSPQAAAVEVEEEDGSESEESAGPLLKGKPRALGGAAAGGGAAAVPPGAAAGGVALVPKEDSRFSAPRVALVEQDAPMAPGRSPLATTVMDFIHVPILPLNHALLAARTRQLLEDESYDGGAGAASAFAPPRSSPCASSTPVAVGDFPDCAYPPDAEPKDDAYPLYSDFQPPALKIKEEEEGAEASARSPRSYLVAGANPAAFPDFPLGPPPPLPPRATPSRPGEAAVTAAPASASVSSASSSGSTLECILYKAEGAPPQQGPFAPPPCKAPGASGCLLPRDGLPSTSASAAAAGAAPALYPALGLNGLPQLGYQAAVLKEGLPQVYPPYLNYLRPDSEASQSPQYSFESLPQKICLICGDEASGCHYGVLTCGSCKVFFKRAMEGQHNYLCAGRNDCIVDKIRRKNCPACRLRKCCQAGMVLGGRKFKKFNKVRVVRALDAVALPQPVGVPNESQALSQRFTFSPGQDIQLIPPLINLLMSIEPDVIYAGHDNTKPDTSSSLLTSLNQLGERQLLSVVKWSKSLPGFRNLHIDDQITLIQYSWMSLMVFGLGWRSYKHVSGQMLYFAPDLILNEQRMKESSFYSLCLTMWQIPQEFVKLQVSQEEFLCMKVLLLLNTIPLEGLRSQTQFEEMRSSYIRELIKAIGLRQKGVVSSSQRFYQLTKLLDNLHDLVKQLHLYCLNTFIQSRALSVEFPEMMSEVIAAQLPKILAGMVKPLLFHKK
The experiment in a line: Displacement of [3H]R5020 from human PR in human T47D cells by whole cell assay. Type of data set: cell-based.

Data set [2] concerns the target T1, Progesterone receptor. Description: Agonist activity at human PR expressed in human T47D cells assessed as stimulation of alkaline phosphatase. It counts as functional, cell-based. Put shortly:
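Cell-based agonist-mode assay in T47D cells, without progesterone. Cells were suspended in DMEM/F12 with 5% charcoal-stripped FBS, then incubated with compound for 24 h at 37 °C in 5% CO2. Cells were lysed in 0.1 M Tris-HCl pH 9.8 with 0.2% Triton, and 4 mM p-nitrophenyl phosphate was added. OD405 was read every 5 min for 30 min. EC50 comes from dose-response analysis and is the mean of at least duplicates.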

Data set [3] has as its system Cynomolgus monkey. The experiment in a line: Induction of early menses in cynomolgus monkey at 5 mg/kg, po. It counts as organism-based, Macaca fascicularis. Set-up: dose 5 mg/kg, route oral. The conditions noted are these: in vivo.
For data set [4], the target named is T1, Progesterone receptor. Description: Antagonist activity at human PR expressed in human T47D cells assessed as inhibition of progesterone induced alkaline phosphatase. Type of data set: functional, cell-based.
Data set [5] is described as follows: Stability in cynomolgus monkey liver microsome assessed as half life. Type of data set: ADME, Macaca fascicularis. The note with it: liver microsomes. Put shortly:
(§1)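 Female rat, cynomolgus monkey and human liver microsome stability; half-life (min) reported.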

Data set [6] in a line: Stability in human liver microsome assessed as half life. Type of data set: ADME. The conditions noted are these: liver microsomes. Put shortly:
as §1

Data set [7] is described as follows: Stability in rat liver microsome assessed as half life. Type of data set: ADME. The conditions noted are these: liver microsomes. Put shortly:
as §1

Data set [8] in a line: Drug level in Sprague-Dawley rat at 0.5 mg/kg, iv. Type of data set: ADME, organism-based. The note with it: in vivo. Set-up: dose 0.5 mg/kg, route intravenous. The gist of the method:
(§2)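 Female Sprague–Dawley rats dosed as 1-in-4 cassette or discrete studies. iv in DMSO/PEG200 20:80; po in aqueous 2% Tween 80/0.5% methyl cellulose. Parameters reported: C0, Cmax, t1/2, plasma clearance, Vss, AUC0-inf and %F.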

A short description of data set [9]: Half life in Sprague-Dawley rat at 0.5 mg/kg, iv. It counts as ADME, organism-based. The arrangement: dose 0.5 mg/kg, route intravenous. The conditions noted are these: in vivo. Put shortly: as §2
A short description of data set [10]: Plasma clearance in cynomolgus monkey at […], iv. Type of data set: ADME, organism-based, Macaca fascicularis. Set-up: dose 0.25 mg/kg, route intravenous.
The nature of data set [11]: Drug level in cynomolgus monkey at […], iv. It counts as ADME, organism-based, Macaca fascicularis. The arrangement: dose 0.25 mg/kg, route intravenous. The note with it: in vivo.
Data set [12] in a line: Plasma clearance in Sprague-Dawley rat at 0.5 mg/kg, iv. The arrangement: dose 0.5 mg/kg, route intravenous. It counts as ADME, organism-based. Put shortly:
as §2

A short description of data set [13]: AUC (0 to infinity) in Sprague-Dawley rat at 0.5 mg/kg, iv. Type of data set: ADME, organism-based. Set-up: time infinity, dose 0.5 mg/kg, route intravenous. The conditions noted are these: plasma.
Data set [14] in a line: Volume of distribution at steady state in cynomolgus monkey at […], iv. Type of data set: ADME, organism-based, Macaca fascicularis. The conditions noted are these: in vivo, read-out: Vdss. Set-up: dose 0.25 mg/kg, route intravenous.
Data set [15] in a line: Volume of distribution at steady state in Sprague-Dawley rat at 0.5 mg/kg, iv. It counts as ADME, organism-based. The arrangement: dose 0.5 mg/kg, route intravenous. The note with it: in vivo, read-out: Vdss. The gist of the method:
as §2

The species named for data set [16] is Rattus norvegicus. Description: Antagonist activity in rat uterus assessed as progesterone-induced decidualization response in stromal cells. It counts as functional. The gist of the method:
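Female rat decidualization model: compound given orally in 0.5% methyl cellulose/2% Tween 80 to antagonize the progesterone-induced decidual response of uterine stromal cells. ED50 reported.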

With `Cn1c(C#N)ccc1-c1cc(F)c2c(c1)C1(CCCC1)C(=O)N2`, in data set [1], the IC50 amounted to 14.7 nM. In addition, the EC50 in data set [2] stood at 3000 nM.
In the case of `Cn1c(C#N)ccc1-c1ccc2c(c1)C1(CCCCC1)C(=O)N2`, the IC50 in [1] was found to be 3.3 nM. For the same compound, the EC50 in data set [2] stood at 2.3 nM.
In [1], `Cn1c(C#N)ccc1-c1ccc2c(c1)C(C)(C)OC(=O)N2` displayed an IC50 of 4.9 nM.
Take `Cn1c(C#N)ccc1-c1ccc2c(c1)C1(CCCC1)C(=O)N2`: in data set [1], the IC50 was determined as 8.1 nM. Besides, in [2], the EC50 was determined as 300 nM.
Take `C=C1CCO[C@]12CC[C@H]1[C@@H]3CCC4=CC(=O)CCC4=C3[C@@H](c3ccc(C(C)=O)cc3)C[C@@]12C`: the Activity in data set [3] was determined as 50%.
`CC(=O)OCN1C(=O)C(C)(C)c2cc(-c3ccc(C#N)n3C)cc(F)c21`: the IC50 in data set [4] is 48 nM.
`CN1C(=O)C(C)(C)c2cc(-c3ccc(C#N)n3C)cc(F)c21`: in data set [4], the IC50 was found to be 15 nM.
Compound `CCC1(CC)C(=O)Nc2ccc(-c3ccc(C#N)n3C)cc21` came in with an IC50 in data set [1] of 36 nM. The half-life was 15 min in data set [5], greater than 30 min in data set [6] and 10 min in data set [7].
The compound `Cn1c(C#N)ccc1-c1ccc2c(c1)C(C)(C)C(=O)N2` came in with an IC50 in data set [1] of 22 nM. Also, the Activity in data set [3] is recorded as 0%. The C0 is 288 ng/mL in data set [8] and 241 ng/mL in data set [11]. Moreover, the half-life in data set [9] was 180 min; in data set [5], 13 min; in [6], greater than 30 min; in [7] it was 6 min. Moreover, the clearance in [10] was 12 mL/min/kg; in data set [12], 9 mL/min/kg. In data set [13], the AUC(0-inf) came to 937 ng·h/mL. Further, the Vd in data set [14] was found to be 1.6 L/kg; in data set [15], 2.2 L/kg.
`CCN1C(=O)C(C)(C)c2cc(-c3ccc(C#N)n3C)cc(F)c21`: in [4], the IC50 stood at 29 nM.
As to `Cn1c(C#N)ccc1-c1cc2c(cc1F)NC(=O)C2(C)C`, the IC50 in data set [4] worked out at 20.3 nM. The half-life in data set [7] turned out to be 30 min.
Consider `Cn1c(C#N)ccc1-c1cc(F)c2c(c1)C1(CCCCC1)C(=O)N2`, for which the IC50 in data set [1] came out at 3.6 nM. Moreover, the EC50 in data set [2] stood at 1.3 nM.
Regarding `Cn1c(C#N)ccc1-c1ccc2c(c1F)C(C)(C)C(=O)N2`, the IC50 in [1] stood at 5.5 nM; in [4], 5.9 nM. In addition, in data set [7], the half-life was found to be 2 min.
On to `Cn1c(C#N)ccc1-c1ccc2c(c1)C(C)(C)OC(=S)N2` [TANAPROGET], for which the IC50 in data set [1] worked out at 0.5 nM. Besides, in data set [2], the EC50 worked out at 0.15 nM.
Turning to `N#Cc1ccc(-c2ccc3c(c2)CC(=O)N3)[nH]1`, the IC50 in data set [4] is 300 nM.
`CC#C[C@]1(O)CC[C@H]2[C@@H]3CCC4=CC(=O)CCC4=C3[C@@H](c3ccc(N(C)C)cc3)C[C@@]21C` [MIFEPRISTONE] came in with an Activity in data set [3] of 60%. In addition, in [16], the ED50 came to 0.7 mg/kg.
`CCCN1C(=O)C(C)(C)c2cc(-c3ccc(C#N)n3C)cc(F)c21`: the IC50 in data set [4] was determined as 27 nM.
Regarding `Cn1c(C#N)ccc1-c1ccc2c(c1)CC(=O)N2`, the values for the IC50 in [1] and in data set [4] were 80 nM and 20 nM, respectively. Besides, the half-life in data set [5], in data set [6] and in [7] was greater than 30 min in each case.
